In ChEMBL document CHEMBL3877264, “Quinolidene-rhodanine conjugates: Facile synthesis and biological evaluation” (Eur J Med Chem, 2017):
≈ marks a conversion by molar mass, not a printed value.

What was measured:
Type in all cases: functional
[1] = system: Mycobacterium tuberculosis; assay: Growth inhibition of Mycobacterium tuberculosis H37Ra ATCC 25177 at dormant stage measured after 12 days by XTT dye based two fold dilution method; details: H37Ra ATCC 25177, 288 h
How it was run: (§1)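 MTB H37Ra was grown in Dubos medium, then exposed in Mycobacterium pheli minimal medium (pH 6.6) to compounds dissolved in DMSO. The assay ended on day 8 (active) or day 12 (dormant). Viable cells were measured by XTT reduction menadione assay at 470 nm, blank-corrected, relative to vehicle control. Triplicates were expressed as mean ± SD. MIC came from dose-response curves.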

Staphylococcus aureus [2] = assay: Antibacterial activity against of Staphylococcus aureus NCIM 2010 measured after 12 hrs; details: NCIM 2010, 12 h
How it was run: (§2)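 Bacteria grown in LB at 37 °C and 180 rpm to OD 1. Compounds added to wells, then 0.1% inoculum of 1 OD culture (620 nm). Growth read as OD at 620 nm after 8 h for gram-negative and after 12 h for gram-positive strains.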

[3] = system: Mycobacterium tuberculosis; assay: Growth inhibition of Mycobacterium bovis BCG ATCC 35743 at dormant stage measured after 12 days by nitrate reductase dye based two fold dilution method; details: BCG str. ATCC 35743, 288 h
How it was run: (§3)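 M. bovis BCG was grown in Dubos medium and assayed in Mycobacterium pheli minimal medium (pH 6.6), with compounds from DMSO stocks. Incubation lasted 8 days for active and 12 days for dormant cultures. Viability was read by nitrate reductase at 540 nm against cell-free blanks, with vehicle set as 100% growth. Primary screen was at 30, 10 and 3 µg/ml, in triplicate, mean ± SD. MIC was taken from dose-response curves.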

Escherichia coli [4] = assay: Growth inhibition of Escherichia coli NCIM 2688 at 30 ug/ml measured after 8 hrs relative to control; details: NCIM 2688, 8 h, read-out: GI; how it was run: as §2
Escherichia coli [5] = assay: Antibacterial activity against Escherichia coli NCIM 2688 measured after 8 hrs; details: NCIM 2688, 8 h; how it was run: as §2
[6] = system: Mycobacterium tuberculosis; assay: Growth inhibition of Mycobacterium bovis BCG ATCC 35743 at dormant stage at 30 ug/ml measured after 12 days by nitrate reductase dye based two fold dilution method relative to control; details: BCG str. ATCC 35743, 288 h, read-out: GI; how it was run: as §3
Aspergillus niger = assay: Antifungal activity against Aspergillus niger NCIM 1196 by standard agar method
How it was run: (§4)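 MICs determined by standard agar method; DMSO as solvent control.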

Escherichia coli [7] = assay: Growth inhibition of Escherichia coli NCIM 2688 at 3 ug/ml measured after 8 hrs relative to control; details: NCIM 2688, 8 h, read-out: GI; how it was run: as §2
Bacillus subtilis [8] = assay: Growth inhibition of Bacillus subtilis NCIM 2079 at 30 ug/ml measured after 12 hrs relative to control; details: NCIM 2079, 12 h, read-out: GI; how it was run: as §2
Candida albicans = assay: Antifungal activity against Candida albicans NCIM 3471 by standard agar method; how it was run: as §4
Pseudomonas fluorescens [9] = assay: Growth inhibition of Pseudomonas fluorescens NCIM 2036 at 10 ug/ml measured after 8 hrs relative to control; details: NCIM 2036, 8 h, read-out: GI; how it was run: as §2
Staphylococcus aureus [10] = assay: Growth inhibition of Staphylococcus aureus NCIM 2010 at 30 ug/ml measured after 12 hrs relative to control; details: NCIM 2010, 12 h, read-out: GI; how it was run: as §2
[11] = system: Mycobacterium tuberculosis; assay: Growth inhibition of Mycobacterium bovis BCG ATCC 35743 at dormant stage at 3 ug/ml measured after 12 days by nitrate reductase dye based two fold dilution method relative to control; details: BCG str. ATCC 35743, 288 h, read-out: GI; how it was run: as §3
Pseudomonas fluorescens [12] = assay: Growth inhibition of Pseudomonas fluorescens NCIM 2036 at 3 ug/ml measured after 8 hrs relative to control; details: NCIM 2036, 8 h, read-out: GI; how it was run: as §2
[13] = system: Mycobacterium tuberculosis; assay: Growth inhibition of Mycobacterium bovis BCG ATCC 35743 at dormant stage at 10 ug/ml measured after 12 days by nitrate reductase dye based two fold dilution method relative to control; details: BCG str. ATCC 35743, 288 h, read-out: GI; how it was run: as §3
Pseudomonas fluorescens [14] = assay: Antibacterial activity against Pseudomonas fluorescens NCIM 2036 measured after 8 hrs; details: NCIM 2036, 8 h; how it was run: as §2
Escherichia coli [15] = assay: Growth inhibition of Escherichia coli NCIM 2688 at 10 ug/ml measured after 8 hrs relative to control; details: NCIM 2688, 8 h, read-out: GI; how it was run: as §2
Staphylococcus aureus [16] = assay: Growth inhibition of Staphylococcus aureus NCIM 2010 at 3 ug/ml measured after 12 hrs relative to control; details: NCIM 2010, 12 h, read-out: GI; how it was run: as §2
Staphylococcus aureus [17] = assay: Growth inhibition of Staphylococcus aureus NCIM 2010 at 10 ug/ml measured after 12 hrs relative to control; details: NCIM 2010, 12 h, read-out: GI; how it was run: as §2
[18] = Antifungal activity against Cryptococcus neoformans NCIM 576 by standard agar method; how it was run: as §4
Bacillus subtilis [19] = assay: Growth inhibition of Bacillus subtilis NCIM 2079 at 3 ug/ml measured after 12 hrs relative to control; details: NCIM 2079, 12 h, read-out: GI; how it was run: as §2
[20] = system: Mycobacterium tuberculosis; assay: Growth inhibition of Mycobacterium bovis BCG ATCC 35743 at active stage measured after 8 days by nitrate reductase dye based two fold dilution method; details: BCG str. ATCC 35743, 192 h; how it was run: as §3
Bacillus subtilis [21] = assay: Antibacterial activity against Bacillus subtilis NCIM 2079 measured after 12 hrs; details: NCIM 2079, 12 h; how it was run: as §2
Aspergillus flavus = assay: Antifungal activity against Aspergillus flavus NCIM 539 by standard agar method; how it was run: as §4
Bacillus subtilis [22] = assay: Growth inhibition of Bacillus subtilis NCIM 2079 at 10 ug/ml measured after 12 hrs relative to control; details: NCIM 2079, 12 h, read-out: GI; how it was run: as §2
[23] = system: Mycobacterium tuberculosis; assay: Growth inhibition of Mycobacterium tuberculosis H37Ra ATCC 25177 at active stage measured after 8 days by XTT dye based two fold dilution method; details: H37Ra ATCC 25177, 192 h; how it was run: as §1
Pseudomonas fluorescens [24] = assay: Growth inhibition of Pseudomonas fluorescens NCIM 2036 at 30 ug/ml measured after 8 hrs relative to control; details: NCIM 2036, 8 h, read-out: GI; how it was run: as §2
[25] = Antifungal activity against Fusarium oxysporum NCIM 1332 by standard agar method; how it was run: as §4

Compound | IC50 [1] | IC90 [1] | MIC (Staphylococcus aureus [2]) | IC50 [3] | IC90 [3] | inhibition of growth at 30 µg/mL (Escherichia coli [4]) | MIC (Escherichia coli [5]) | inhibition of growth at 30 µg/mL [6] | MIC (Aspergillus niger) | inhibition of growth at 3 µg/mL (Escherichia coli [7]) | inhibition of growth at 30 µg/mL (Bacillus subtilis [8]) | MIC (Candida albicans) | inhibition of growth at 10 µg/mL (Pseudomonas fluorescens [9]) | inhibition of growth at 30 µg/mL (Staphylococcus aureus [10]) | inhibition of growth at 3 µg/mL [11] | inhibition of growth at 3 µg/mL (Pseudomonas fluorescens [12]) | inhibition of growth at 10 µg/mL [13] | MIC (Pseudomonas fluorescens [14]) | inhibition of growth at 10 µg/mL (Escherichia coli [15]) | inhibition of growth at 3 µg/mL (Staphylococcus aureus [16]) | also measured
O=C(O)CCN1C(=O)/C(=C/c2cc3cc(F)ccc3nc2Cl)SC1=S | > 30 µg/mL | > 30 µg/mL | > 30 µg/mL | > 30 µg/mL | > 30 µg/mL | 22.4% | > 30 µg/mL | 59.8% | 25 µg/mL (≈ 63 µM) | 15.7% | -9.07% | 50 µg/mL (≈ 126 µM) | -7.25% | -23.8% | 18.2% | 9.73% | 23.5% | > 30 µg/mL | 21.4% | 5.15% | inhibition of growth at 10 µg/mL (Staphylococcus aureus [17]): -12.1%; MIC [18]: 25 µg/mL (≈ 63 µM); inhibition of growth at 3 µg/mL (Bacillus subtilis [19]): -5.16%; IC50 [20]: > 30 µg/mL; IC90 [20]: > 30 µg/mL; MIC (Bacillus subtilis [21]): > 30 µg/mL; MIC (Aspergillus flavus): 25 µg/mL (≈ 63 µM); inhibition of growth at 10 µg/mL (Bacillus subtilis [22]): -4.74%; IC50 [23]: > 30 µg/mL; IC90 [23]: > 30 µg/mL; inhibition of growth at 30 µg/mL (Pseudomonas fluorescens [24]): 7.54%; MIC [25]: 50 µg/mL (≈ 126 µM)
CCOc1ccc2nc(Cl)c(/C=C3\SC(=S)N(CCC(=O)O)C3=O)cc2c1 | > 30 µg/mL | > 30 µg/mL | > 30 µg/mL | > 30 µg/mL | > 30 µg/mL | 14.8% | > 30 µg/mL | 32.5% | 175 µg/mL (≈ 414 µM) | 5.32% | -4.16% | 200 µg/mL (≈ 473 µM) | -40.5% | -27.7% | 21.5% | -85% | 33% | > 30 µg/mL | 7.42% | -5.78% | inhibition of growth at 10 µg/mL (Staphylococcus aureus [17]): -39.4%; MIC [18]: 175 µg/mL (≈ 414 µM); inhibition of growth at 3 µg/mL (Bacillus subtilis [19]): -2.45%; IC50 [20]: > 30 µg/mL; IC90 [20]: > 30 µg/mL; MIC (Bacillus subtilis [21]): > 30 µg/mL; MIC (Aspergillus flavus): 100 µg/mL (≈ 236 µM); inhibition of growth at 10 µg/mL (Bacillus subtilis [22]): -8.28%; IC50 [23]: > 30 µg/mL; IC90 [23]: > 30 µg/mL; inhibition of growth at 30 µg/mL (Pseudomonas fluorescens [24]): 7.19%; MIC [25]: 125 µg/mL (≈ 296 µM)
COc1ccc2cc(/C=C3\SC(=S)N(CC(=O)O)C3=O)c(Cl)nc2c1 | > 30 µg/mL | > 30 µg/mL | > 30 µg/mL | > 30 µg/mL | > 30 µg/mL | -17.9% | > 30 µg/mL | 0.66% | 150 µg/mL (≈ 380 µM) | 2.49% | 6.8% | 50 µg/mL (≈ 127 µM) | -54.3% | -17.7% | -1.36% | 4.92% | 33% | > 30 µg/mL | 7.54% | -13.7% | inhibition of growth at 10 µg/mL (Staphylococcus aureus [17]): -11.3%; MIC [18]: 100 µg/mL (≈ 253 µM); inhibition of growth at 3 µg/mL (Bacillus subtilis [19]): 2.79%; IC50 [20]: > 30 µg/mL; IC90 [20]: > 30 µg/mL; MIC (Bacillus subtilis [21]): > 30 µg/mL; MIC (Aspergillus flavus): 125 µg/mL (≈ 317 µM); inhibition of growth at 10 µg/mL (Bacillus subtilis [22]): -0.0845%; IC50 [23]: > 30 µg/mL; IC90 [23]: > 30 µg/mL; inhibition of growth at 30 µg/mL (Pseudomonas fluorescens [24]): 10.3%; MIC [25]: 75 µg/mL (≈ 190 µM)
